Key:
[1] = biological target: human topo IIβ (Homo sapiens, UniProt Q02880); test: Human topo IIβ-mediated decatenation assay; type: biochemical
[2] = biological target: T1, human topo IIα (Homo sapiens, UniProt P11388); test: Human topoisomerase IIα-mediated cleavage assay; type: biochemical; conditions: 7.8-125 μM
[3] = biological target: T1, human topo IIα; test: Human topo IIα competitive cleavage assay; type: biochemical; conditions: in the presence of 50 μM etoposide
[4] = tested on: wheatgerm topo I; test: Wheatgerm topo I unwinding assay; type: biochemical, wheat germ; conditions: 7.8, 15.6, 31.25, 125 μM
How it was run: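 Wheat germ topo I plasmid unwinding run in duplicate at 7.8, 15.6, 31.25 and 125 µM test compound, with the intercalator m-AMSA as positive control.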

[5] = biological target: human topo II (Homo sapiens, UniProt P11388); test: Competitive ATPase assay; type: biochemical; conditions: IC50 versus ATP concentration
How it was run: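 NADH-coupled ATPase (pyruvate kinase/lactate dehydrogenase, phosphoenolpyruvate) with human topo II at 14 nM final and linear pBR322. Buffer was 20 mM Tris-HCl, 5 mM Mg acetate, 125 mM K acetate, 2 mM DTT, pH 7.9. Compound in DMSO went in before enzyme, then a 10–15 min OD340 pre-run. ATP was added at varying concentrations and OD340 followed for up to 30 min at 37 °C, in duplicate. Hydrolysis rates vs ATP gave IC50 at each ATP level.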

[6] = biological target: ATPase domain of topo IIα (Homo sapiens, UniProt P11388); test: 1H STD NMR experiments; type: binding; conditions: protein:ligand ratio 1:100
How it was run: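 Runs were at 600 MHz, 25 °C, with a 100 ms T₁ρ filter. On-resonance saturation was at −0.727 ppm and off-resonance at 30 ppm. Saturation was 0.5 or 1 s depending on compound, with relaxation delay 4 or 1.5 s. Epitope maps come from STD amplification factors.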

[7] = Solubility as observed during preparation for assays; type: physicochemical
[8] = tested on: NCI-60 human cancer cell lines; test: NCI-60 screening, whole panel; type: cell-based; conditions: 10 µM
[9] = biological target: B-Raf (Homo sapiens, UniProt P15056); test: KinaseProfiler kinase activity assay; type: biochemical
How it was run: (§1)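 Radiometric kinase assay of test compound at 10 µM, added first from a 50× DMSO stock with no pre-incubation. Kinase was diluted in 45 mM TRIS, 0.4 mM EGTA, 18 mM DTT, 0.02 % Triton X-100, 1 mM sodium orthovanadate, 1 mM β-glycerophosphate, 2 % glycerol. Solvent wells (2 % DMSO) gave 100 % activity. Staurosporine blank wells defined 0 % activity.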

[10] = biological target: CDK1/cyclinB (Homo sapiens, UniProt P06493); test: KinaseProfiler kinase activity assay; type: biochemical
How it was run: (§2)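 Radiometric kinase activity assay. Test compound was made as a 50× stock in 100 % DMSO and added first to 10 µM, with no pre-incubation before reaction start. Kinase was prepared in 20 mM MOPS, 1 mM EDTA, 0.01 % Brij-35, 5 % glycerol, 0.1 % β-mercaptoethanol, 1 mg/mL BSA. Full-activity wells had 2 % DMSO without compound. Blank wells with staurosporine set 0 % activity.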

[11] = biological target: cKit (Homo sapiens, UniProt P10721); test: KinaseProfiler kinase activity assay; type: biochemical
How it was run: as §2

[12] = biological target: c-RAF (Homo sapiens, UniProt P04049); test: KinaseProfiler kinase activity assay; type: biochemical
How it was run: as §1

[13] = biological target: EGFR (Homo sapiens, UniProt P00533); test: KinaseProfiler kinase activity assay; type: biochemical
How it was run: as §2

[14] = biological target: FGFR1 (Homo sapiens, UniProt P11362); test: KinaseProfiler kinase activity assay; type: biochemical
How it was run: as §2

[15] = biological target: FGFR3 (Homo sapiens, UniProt P22607); test: KinaseProfiler kinase activity assay; type: biochemical
How it was run: as §2

[16] = biological target: Flt1 (Homo sapiens, UniProt P17948); test: KinaseProfiler kinase activity assay; type: biochemical
[17] = biological target: Flt3 (Homo sapiens, UniProt P36888); test: KinaseProfiler kinase activity assay; type: biochemical
[18] = biological target: Fms (Homo sapiens, UniProt P07333); test: KinaseProfiler kinase activity assay; type: biochemical
[19] = biological target: IGF-1R (Homo sapiens, UniProt P08069); test: KinaseProfiler kinase activity assay; type: biochemical
[20] = biological target: JAK2 (Homo sapiens, UniProt O60674); test: KinaseProfiler kinase activity assay; type: biochemical
[21] = biological target: MEKK3 (Homo sapiens, UniProt Q99759); test: KinaseProfiler kinase activity assay; type: biochemical
How it was run: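 Kinase was prepared in 50 mM HEPES, 1 mM EDTA, 10 mM DTT, 0.01 % Brij-35. Activity was measured radiometrically with 10 µM test compound added first from a 50× DMSO stock, without pre-incubation. Activity is expressed relative to 2 % DMSO control wells (100 %) and staurosporine blank wells (0 %).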

[22] = biological target: PDGFRα (Homo sapiens, UniProt P16234); test: KinaseProfiler kinase activity assay; type: biochemical
How it was run: as §2

[23] = biological target: PKA (Homo sapiens, UniProt P17612); test: KinaseProfiler kinase activity assay; type: biochemical
How it was run: as §2

[24] = biological target: PKBα (Homo sapiens, UniProt P31749); test: KinaseProfiler kinase activity assay; type: biochemical
How it was run: as §2

[25] = biological target: Ret (Homo sapiens, UniProt P07949); test: KinaseProfiler kinase activity assay; type: biochemical
How it was run: as §2

[26] = biological target: Src(1-530) (Homo sapiens, UniProt P12931); test: KinaseProfiler kinase activity assay; type: biochemical
How it was run: as §2

[27] = biological target: ATM (Homo sapiens, UniProt Q13315); test: KinaseProfiler kinase activity assay; type: biochemical
How it was run: (§3)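 Radiometric activity assay with 10 µM test compound, added first from a 50× stock in 100 % DMSO, with no compound–kinase pre-incubation. Full activity came from 2 % DMSO wells without compound. The 0 % baseline came from a reference inhibitor: KU55933 for ATM, PI-103 for DNA-PK.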

[28] = biological target: DNA-PK (Homo sapiens, UniProt P78527); test: KinaseProfiler kinase activity assay; type: biochemical
How it was run: as §3

[29] = tested on: panel of 20 human protein kinases; test: KinaseProfiler, whole panel; type: biochemical; conditions: 10 µM

T1 sequence (P11388 whole entry): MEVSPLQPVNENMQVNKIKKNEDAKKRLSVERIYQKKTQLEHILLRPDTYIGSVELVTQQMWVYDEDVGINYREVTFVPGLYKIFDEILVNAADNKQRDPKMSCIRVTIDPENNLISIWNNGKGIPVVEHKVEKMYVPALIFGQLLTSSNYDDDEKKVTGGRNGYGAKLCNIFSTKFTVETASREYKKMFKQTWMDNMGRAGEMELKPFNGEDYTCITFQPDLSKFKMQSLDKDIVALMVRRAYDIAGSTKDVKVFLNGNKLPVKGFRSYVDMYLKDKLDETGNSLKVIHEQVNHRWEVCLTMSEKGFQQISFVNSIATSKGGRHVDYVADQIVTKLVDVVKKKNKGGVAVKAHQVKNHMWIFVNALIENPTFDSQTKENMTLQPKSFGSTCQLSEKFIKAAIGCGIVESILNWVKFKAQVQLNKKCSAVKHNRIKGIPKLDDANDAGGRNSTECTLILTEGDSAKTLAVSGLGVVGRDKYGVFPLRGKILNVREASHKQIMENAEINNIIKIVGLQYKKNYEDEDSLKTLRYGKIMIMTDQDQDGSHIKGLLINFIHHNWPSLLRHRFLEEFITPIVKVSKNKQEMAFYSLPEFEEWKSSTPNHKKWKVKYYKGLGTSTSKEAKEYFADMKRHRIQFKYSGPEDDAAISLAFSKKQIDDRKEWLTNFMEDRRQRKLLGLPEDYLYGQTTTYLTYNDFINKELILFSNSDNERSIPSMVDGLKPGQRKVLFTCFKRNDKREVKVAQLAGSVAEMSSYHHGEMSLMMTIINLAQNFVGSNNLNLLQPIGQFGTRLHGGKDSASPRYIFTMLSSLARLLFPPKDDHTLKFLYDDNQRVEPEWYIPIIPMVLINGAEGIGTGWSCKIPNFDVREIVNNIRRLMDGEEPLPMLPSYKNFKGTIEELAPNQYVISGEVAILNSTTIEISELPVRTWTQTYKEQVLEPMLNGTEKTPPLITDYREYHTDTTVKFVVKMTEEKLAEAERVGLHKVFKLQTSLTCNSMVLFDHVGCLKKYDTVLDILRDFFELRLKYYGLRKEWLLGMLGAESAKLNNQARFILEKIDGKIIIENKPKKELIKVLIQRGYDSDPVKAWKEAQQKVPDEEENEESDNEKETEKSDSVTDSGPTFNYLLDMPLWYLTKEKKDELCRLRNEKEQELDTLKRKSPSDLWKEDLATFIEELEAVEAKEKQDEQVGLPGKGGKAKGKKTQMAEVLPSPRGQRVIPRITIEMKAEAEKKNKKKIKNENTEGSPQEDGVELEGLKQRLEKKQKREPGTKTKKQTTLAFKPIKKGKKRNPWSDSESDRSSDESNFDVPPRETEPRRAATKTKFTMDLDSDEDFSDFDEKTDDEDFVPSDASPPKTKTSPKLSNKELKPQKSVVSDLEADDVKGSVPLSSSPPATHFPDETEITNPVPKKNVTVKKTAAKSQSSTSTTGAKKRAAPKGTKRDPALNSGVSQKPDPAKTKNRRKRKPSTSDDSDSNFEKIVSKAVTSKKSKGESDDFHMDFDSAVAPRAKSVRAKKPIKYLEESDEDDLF
Chain of IGF-1R (P08069 31-1367): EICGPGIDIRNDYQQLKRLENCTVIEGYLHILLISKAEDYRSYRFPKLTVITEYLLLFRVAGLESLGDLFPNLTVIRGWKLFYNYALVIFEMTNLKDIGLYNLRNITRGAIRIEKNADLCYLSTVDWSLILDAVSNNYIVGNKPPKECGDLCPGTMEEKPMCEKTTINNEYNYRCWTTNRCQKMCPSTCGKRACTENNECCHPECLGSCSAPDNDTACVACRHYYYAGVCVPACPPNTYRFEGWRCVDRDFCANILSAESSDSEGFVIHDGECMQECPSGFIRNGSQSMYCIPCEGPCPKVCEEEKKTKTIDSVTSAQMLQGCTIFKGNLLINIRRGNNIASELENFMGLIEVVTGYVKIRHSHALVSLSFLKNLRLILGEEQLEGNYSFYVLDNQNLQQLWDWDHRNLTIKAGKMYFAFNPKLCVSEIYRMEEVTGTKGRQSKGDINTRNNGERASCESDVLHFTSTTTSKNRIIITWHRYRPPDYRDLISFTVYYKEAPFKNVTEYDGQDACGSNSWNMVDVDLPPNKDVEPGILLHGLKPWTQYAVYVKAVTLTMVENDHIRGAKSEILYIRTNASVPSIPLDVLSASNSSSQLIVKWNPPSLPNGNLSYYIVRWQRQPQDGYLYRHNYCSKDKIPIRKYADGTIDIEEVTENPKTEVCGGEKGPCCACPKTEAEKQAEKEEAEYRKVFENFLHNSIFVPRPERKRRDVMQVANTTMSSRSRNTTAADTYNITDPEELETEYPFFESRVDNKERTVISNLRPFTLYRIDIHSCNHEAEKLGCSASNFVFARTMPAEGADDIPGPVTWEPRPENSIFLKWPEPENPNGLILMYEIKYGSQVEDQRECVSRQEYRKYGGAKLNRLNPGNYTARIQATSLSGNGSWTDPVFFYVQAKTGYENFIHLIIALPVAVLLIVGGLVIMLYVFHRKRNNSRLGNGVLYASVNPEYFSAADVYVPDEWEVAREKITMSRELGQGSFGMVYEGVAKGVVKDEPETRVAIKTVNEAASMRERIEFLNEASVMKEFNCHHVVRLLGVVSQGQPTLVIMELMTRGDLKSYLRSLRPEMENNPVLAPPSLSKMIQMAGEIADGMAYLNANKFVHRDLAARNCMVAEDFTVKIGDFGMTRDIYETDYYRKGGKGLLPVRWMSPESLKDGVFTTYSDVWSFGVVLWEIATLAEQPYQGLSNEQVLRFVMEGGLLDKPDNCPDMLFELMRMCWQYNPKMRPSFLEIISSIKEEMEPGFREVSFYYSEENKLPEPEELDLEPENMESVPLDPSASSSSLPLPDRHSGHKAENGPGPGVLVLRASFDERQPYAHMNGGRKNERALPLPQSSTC
Chain of Fms (P07333 20-972): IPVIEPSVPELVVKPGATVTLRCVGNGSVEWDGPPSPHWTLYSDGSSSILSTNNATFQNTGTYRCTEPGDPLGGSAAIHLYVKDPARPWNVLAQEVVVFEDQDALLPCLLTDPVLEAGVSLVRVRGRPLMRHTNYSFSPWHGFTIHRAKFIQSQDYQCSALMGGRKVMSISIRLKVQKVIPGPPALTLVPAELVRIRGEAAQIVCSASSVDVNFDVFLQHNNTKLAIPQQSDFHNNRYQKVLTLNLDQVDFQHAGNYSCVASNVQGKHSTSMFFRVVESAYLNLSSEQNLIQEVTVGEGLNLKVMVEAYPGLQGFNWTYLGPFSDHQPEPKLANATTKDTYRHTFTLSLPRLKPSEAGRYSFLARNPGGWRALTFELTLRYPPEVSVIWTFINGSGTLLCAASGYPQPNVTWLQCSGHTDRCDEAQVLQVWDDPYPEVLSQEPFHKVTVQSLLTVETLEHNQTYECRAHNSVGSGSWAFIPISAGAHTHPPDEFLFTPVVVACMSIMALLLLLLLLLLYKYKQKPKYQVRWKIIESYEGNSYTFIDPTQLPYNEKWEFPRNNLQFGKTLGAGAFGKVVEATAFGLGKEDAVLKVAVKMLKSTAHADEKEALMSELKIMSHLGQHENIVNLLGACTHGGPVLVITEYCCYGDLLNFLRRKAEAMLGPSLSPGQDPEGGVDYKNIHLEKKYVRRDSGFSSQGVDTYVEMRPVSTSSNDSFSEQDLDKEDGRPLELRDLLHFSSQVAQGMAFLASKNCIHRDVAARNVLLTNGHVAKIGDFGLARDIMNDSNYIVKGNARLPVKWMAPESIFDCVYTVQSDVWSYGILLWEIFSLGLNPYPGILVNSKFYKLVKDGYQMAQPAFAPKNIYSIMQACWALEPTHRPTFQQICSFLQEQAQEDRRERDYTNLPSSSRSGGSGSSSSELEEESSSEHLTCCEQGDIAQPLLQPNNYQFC
Chain of Flt3 (P36888 27-993): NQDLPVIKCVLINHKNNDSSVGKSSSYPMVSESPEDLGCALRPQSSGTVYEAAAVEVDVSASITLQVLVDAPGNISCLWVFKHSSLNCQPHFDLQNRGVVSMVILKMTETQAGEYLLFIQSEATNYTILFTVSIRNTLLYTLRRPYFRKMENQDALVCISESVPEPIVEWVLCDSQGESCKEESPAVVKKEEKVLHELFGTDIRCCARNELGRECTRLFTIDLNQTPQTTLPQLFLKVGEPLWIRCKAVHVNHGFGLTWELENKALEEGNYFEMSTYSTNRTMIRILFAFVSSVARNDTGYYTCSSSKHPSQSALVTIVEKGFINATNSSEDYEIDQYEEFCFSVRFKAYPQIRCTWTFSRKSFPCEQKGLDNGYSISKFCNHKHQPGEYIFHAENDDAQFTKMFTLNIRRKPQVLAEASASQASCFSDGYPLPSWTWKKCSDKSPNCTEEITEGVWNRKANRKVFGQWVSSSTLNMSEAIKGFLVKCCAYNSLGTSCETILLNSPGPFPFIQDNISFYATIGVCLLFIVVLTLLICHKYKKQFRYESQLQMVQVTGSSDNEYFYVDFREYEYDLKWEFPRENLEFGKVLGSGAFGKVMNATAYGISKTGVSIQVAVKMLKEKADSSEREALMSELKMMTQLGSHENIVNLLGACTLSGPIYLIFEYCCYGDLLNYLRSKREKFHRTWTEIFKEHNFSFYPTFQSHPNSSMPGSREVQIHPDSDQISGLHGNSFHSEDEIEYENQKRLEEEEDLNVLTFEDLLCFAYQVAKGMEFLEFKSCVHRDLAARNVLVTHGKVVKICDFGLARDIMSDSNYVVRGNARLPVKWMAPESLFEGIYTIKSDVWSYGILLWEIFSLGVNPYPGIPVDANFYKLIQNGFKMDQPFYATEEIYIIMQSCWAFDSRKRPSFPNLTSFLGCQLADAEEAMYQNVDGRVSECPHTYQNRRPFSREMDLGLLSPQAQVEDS
Chain of human topo II (P11388 whole entry): as the sequence (P11388 whole entry) above

O=c1nc(SCc2cc(F)cc(C(F)(F)F)c2)nc(SCc2ccc3sccc3c2)[nH]1 [Compound 24, 6-((Benzo[b]thiophen-5-ylmethyl)thio)−4-((3-fluoro-5-(trifluoromethyl)benzyl)thio)−1,3,5-triazin-2(1H)-one]
IC50 [1]: 9.9 ± 0.4 µM
linear plasmid in the cleavage assay (in words) [2]: a low level of linear plasmid was detected at 15.6 μM and above
linear product in the competitive cleavage assay (in words) [3]: appeared to reduce the linear product of the etoposide-topoIIα cleavage complex at lower concentrations
unwinding / intercalation (in words) [4]: inhibitors rather than intercalators
mode of inhibition with respect to ATP (in words) [5]: no noticeable decrease in IC50 values
interaction with the ATPase domain of topo IIα by STD NMR (in words) [6]: confirmed the interaction
solubility (in words) [7]: more soluble compared to the benzyl-substituted analogues
cytotoxic activity in NCI-60 (in words) [8]: marginal cytotoxicity in several leukemia cell lines
activity at 10 µM [9]: 93%
activity at 10 µM [10]: 124%
activity at 10 µM [11]: 99%
activity at 10 µM [12]: 110%
activity at 10 µM [13]: 100%
activity at 10 µM [14]: 90%
activity at 10 µM [15]: 92%
activity at 10 µM [16]: 93%
activity at 10 µM [17]: 93%
activity at 10 µM [18]: 77%
activity at 10 µM [19]: 92%
activity at 10 µM [20]: 107%
activity at 10 µM [21]: 87%
activity at 10 µM [22]: 106%
activity at 10 µM [23]: 86%
activity at 10 µM [24]: 105%
activity at 10 µM [25]: 91%
activity at 10 µM [26]: 127%
activity at 10 µM [27]: 86%
activity at 10 µM [28]: 83%
inhibition of the panel of 20 human protein kinases (in words) [29]: no significant inhibitory effect was observed
